# Source: ChEMBL document CHEMBL2346664, “Synthesis, characterization and in vitro anticancer evaluation of novel 1,2,4-triazolin-3-one derivatives” (2013)
# Assays:
# Format in all cases: functional
# [1] = tested on: HT-29; test: Growth inhibition of human HT-29 cells assessed as cell growth at 10 '-5 M after 48 hrs by sulforhodamine B assay; conditions: HT-29, 48 h, read-out: Activity
# [2] = tested on: HL-60(TB); test: Growth inhibition of human HL-60(TB) cells assessed as cell growth at 10 '-5 M after 48 hrs by sulforhodamine B assay; conditions: HL-60, 48 h, read-out: Activity
# How it was run: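 Five-dose NCI protocol with final concentrations of 0.01–100 µM and drug diluted from a DMSO stock (400× the top concentration) in medium with gentamicin. Cells were pre-incubated 24 h, then exposed 48 h at 37 °C. Suspension cells were fixed with 16% final TCA, SRB-stained and read at 515 nm. Percentage growth at each level was [(Ti−Tz)/(C−Tz)]×100, or [(Ti−Tz)/Tz]×100 when Ti < Tz.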
# [3] = tested on: OVCAR-5; test: Growth inhibition of human OVCAR5 cells assessed as cell growth at 10 '-6 M after 48 hrs by sulforhodamine B assay; conditions: OVCAR-5, 48 h, read-out: Activity
# [4] = tested on: OVCAR-3; test: Growth inhibition of human OVCAR3 cells assessed as cell growth at 10 '-6 M after 48 hrs by sulforhodamine B assay; conditions: OVCAR-3, 48 h, read-out: Activity
# [5] = tested on: IGROV-1; test: Growth inhibition of human IGROV1 cells assessed as cell growth at 10 '-6 M after 48 hrs by sulforhodamine B assay; conditions: IGROV-1, 48 h, read-out: Activity
# [6] = tested on: UACC-257; test: Growth inhibition of human UACC257 cells assessed as cell growth at 10 '-6 M after 48 hrs by sulforhodamine B assay; conditions: UACC-257, 48 h, read-out: Activity
# [7] = tested on: SK-OV-3; test: Growth inhibition of human SKOV3 cells assessed as growth inhibition at 10 uM after 48 hrs by sulforhodamine B assay; conditions: SK-OV-3, 48 h, read-out: GI
# [8] = tested on: HT-29; test: Growth inhibition of human HT-29 cells assessed as growth inhibition at 10 uM after 48 hrs by sulforhodamine B assay; conditions: HT-29, 48 h, read-out: GI
# [9] = tested on: SR; test: Growth inhibition of human SR cells assessed as growth inhibition at 10 uM after 48 hrs by sulforhodamine B assay; conditions: read-out: GI
# [10] = tested on: DU-145; test: Growth inhibition of human DU145 cells assessed as cell growth at 10 '-7 M after 48 hrs by sulforhodamine B assay; conditions: DU-145, 48 h, read-out: Activity
# [11] = tested on: A498; test: Growth inhibition of human A498 cells assessed as cell growth at 10 '-7 M after 48 hrs by sulforhodamine B assay; conditions: A498, 48 h, read-out: Activity
# How it was run: (§1)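 Percent growth at each of the five concentrations of the 48 h continuous-exposure NCI SRB screen. Drug stocks were in DMSO at 400× the top final concentration and diluted in medium with gentamicin. Growth was calculated as [(Ti-Tz)/(C-Tz)]×100 when Ti ≥ Tz, or [(Ti-Tz)/Tz]×100 when Ti < Tz. Tz plates were fixed at drug addition; untreated wells served as control. Absorbance was read at 515 nm.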
# [12] = tested on: SK-MEL-28; test: Growth inhibition of human SK-MEL-28 cells assessed as cell growth at 10 '-4 M after 48 hrs by sulforhodamine B assay; conditions: SK-MEL-28, 48 h, read-out: Activity
# [13] = tested on: HCT-15; test: Growth inhibition of human HCT15 cells assessed as cell growth at 10 '-4 M after 48 hrs by sulforhodamine B assay; conditions: HCT-15, 48 h, read-out: Activity
# [14] = tested on: K562; test: Growth inhibition of human K562 cells assessed as cell growth at 10 '-8 M after 48 hrs by sulforhodamine B assay; conditions: K562, 48 h, read-out: Activity
# [15] = Growth inhibition of human EKVX cells assessed as cell growth at 10 '-4 M after 48 hrs by sulforhodamine B assay; conditions: read-out: Activity
# [16] = tested on: BT-549; test: Growth inhibition of human BT549 cells assessed as cell growth at 10 '-5 M after 48 hrs by sulforhodamine B assay; conditions: BT-549, 48 h, read-out: Activity; how it was run: as §1
# [17] = tested on: LOX IMVI; test: Growth inhibition of human LOXIMVI cells after 48 hrs by sulforhodamine B assay
# How it was run: (§2)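 NCI 60-cell-line five-dose screen. Cells were plated at 5,000–40,000/well by doubling time and grown 24 h at 37 °C, 5% CO2. Time-zero plates were TCA-fixed. Drug from DMSO stock was tested at 0.01, 0.1, 1, 10 and 100 µM final for 48 h continuous exposure. Read-out was SRB at 515 nm. GI50 is the concentration giving 50% reduction in net protein increase versus untreated control.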
# [18] = tested on: A549; test: Growth inhibition of human A549 cells after 48 hrs by sulforhodamine B assay; conditions: A549, 48 h
# How it was run: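 NCI 60-cell-line five-dose screen at 0.01, 0.1, 1, 10 and 100 µM final. Cells were plated at 5,000–40,000/well and grown 24 h at 37 °C, 5% CO2, then exposed to drug continuously for 48 h. Adherent cells were fixed with cold TCA (10% final) and stained with SRB; absorbance read at 515 nm. GI50 is the concentration where [(Ti-Tz)/(C-Tz)]×100 = 50, with Tz plates fixed at drug addition.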
# [19] = tested on: K562; test: Growth inhibition of human K562 cells after 48 hrs by sulforhodamine B assay; conditions: K562, 48 h; how it was run: as §2
# [20] = tested on: DU-145; test: Growth inhibition of human DU145 cells assessed as growth inhibition at 10 uM after 48 hrs by sulforhodamine B assay; conditions: DU-145, 48 h, read-out: GI
# [21] = tested on: TK-10; test: Growth inhibition of human TK10 cells assessed as growth inhibition at 10 uM after 48 hrs by sulforhodamine B assay; conditions: TK-10, 48 h, read-out: GI
# [22] = tested on: A549; test: Growth inhibition of human A549 cells assessed as cell growth at 10 '-7 M after 48 hrs by sulforhodamine B assay; conditions: A549, 48 h, read-out: Activity; how it was run: as §1
# [23] = tested on: MDA-MB-231; test: Growth inhibition of human MDA-MB-231 cells assessed as cell growth at 10 '-8 M after 48 hrs by sulforhodamine B assay; conditions: MDA-MB-231, 48 h, read-out: Activity
# [24] = tested on: PC-3; test: Growth inhibition of human PC3 cells assessed as cell growth at 10 '-8 M after 48 hrs by sulforhodamine B assay; conditions: PC-3, 48 h, read-out: Activity
# [25] = tested on: 786-0; test: Growth inhibition of human 786-0 cells assessed as cell growth at 10 '-8 M after 48 hrs by sulforhodamine B assay; conditions: 786-0, 48 h, read-out: Activity; how it was run: as §1
# [26] = tested on: SNB-19; test: Growth inhibition of human SNB19 cells assessed as cell growth at 10 '-8 M after 48 hrs by sulforhodamine B assay; conditions: SNB-19, 48 h, read-out: Activity
# [27] = tested on: HOP-92; test: Growth inhibition of human HOP92 cells assessed as cell growth at 10 '-8 M after 48 hrs by sulforhodamine B assay; conditions: HOP-92, 48 h, read-out: Activity
# [28] = read-out: LD50 (the source's name)
compound,measurement,setting,value
Cc1cc(=O)oc2cc(OCCn3c(C)nn(-c4ccc(Cl)cc4)c3=O)ccc12,growth at 10 µM,[1],14%
same,growth at 10 µM,[2],-1%
same,growth at 1 µM,[3],89%
same,growth at 1 µM,[4],96%
same,growth at 1 µM,[5],93%
same,growth at 1 µM,[6],96%
same,inhibition of growth at 10 µM,[7],58.9%
same,inhibition of growth at 10 µM,[8],99.3%
same,inhibition of growth at 10 µM,[9],78.8%
same,growth at 0.1 µM,[10],108%
same,growth at 0.1 µM,[11],76%
same,growth at 100 µM,[12],33%
same,growth at 100 µM,[13],25%
same,growth at 0.01 µM,[14],107%
same,growth at 100 µM,[15],55%
same,growth at 10 µM,[16],64%
same,GI50,[17],4.83 µM
same,TGI,[17],> 1 µM
same,CC50,[17]; [28],> 1 µM
same,GI50,[18],6.07 µM
same,TGI,[18],> 1 µM
same,CC50,[18]; [28],> 1 µM
same,GI50,[19],1.29 µM
same,TGI,[19],> 1 µM
same,CC50,[19]; [28],> 1 µM
same,inhibition of growth at 10 µM,[20],78.4%
same,inhibition of growth at 10 µM,[21],40.4%
same,growth at 0.1 µM,[22],98%
same,growth at 0.01 µM,[23],96%
same,growth at 0.01 µM,[24],97%
same,growth at 0.01 µM,[25],103%
same,growth at 0.01 µM,[26],92%
same,growth at 0.01 µM,[27],87%
